Assay results gathered from unrelated publications.
RIOK2: Serine/threonine-protein kinase RIO2 (RIOK2, Homo sapiens, UniProt Q9BVS4)
HTR1A: 5-hydroxytryptamine receptor 1A (HTR1A, Homo sapiens, UniProt P08908)
Fibroblast growth factor 14: Fibroblast growth factor 14 (Homo sapiens, UniProt Q92915)

The remaining binding of N#Cc1ccc(NC(=O)Nc2ccccc2)cc1 is reported as 68% (RIOK2; cell-free assay, competition with immobilised ligand; 25 µM).
The remaining binding of COc1ccc2oc(-c3ccc4nc(N)oc4c3)c/c(=N\c3ccccc3NC(=O)CCN)c2c1 is reported as 101% (Phosphatidylinositol 4-phosphate 3-kinase C2 domain-containing subunit alpha (PIK3C2A, Homo sapiens, UniProt O00443); binding; 1 µM).
For CN(C)CCOC(=O)COc1ccc(Cl)cc1, the inhibition was -5.33% (HTR1A; ligand displacement, radioligand; 1 µM, cell membranes).
C#Cc1cnc(Nc2ccnc(CO)c2)nc1Nc1ccccc1S(C)(=O)=NC#N (stereo not drawn) has a remaining signal of 100% (RIOK2; cell-free assay; 1 µM).
For CCCCC(=O)Nc1ccc(-c2ccc3ncn(CCC)c(=O)c3c2)cn1, the remaining binding was 94% (Mitogen-activated protein kinase kinase kinase 13 (MAP3K13, Homo sapiens, UniProt O43283); binding, competition with immobilised ligand; 0.5 µM).
For CCN1/C(=C/C(C)=O)Sc2ccc(F)cc21, the inhibition was 0.04% (Nociceptin receptor (OPRL1, Homo sapiens, UniProt P41146); ligand displacement, radioligand; 10 µM).
For CC(=O)Nc1ccc(S(=O)(=O)N2CCN(CC(O)COc3ccc4ccccc4c3)CC2)cc1 (stereo not drawn), the kon was 4290 M⁻¹ s⁻¹ (Fibroblast growth factor 14; binding, SPR).
Cc1cc(O)c(-c2ccc([C@@H](C)CN(C)C)cc2)c2c1[nH]c(=O)c1sccc12 gave an inhibition of -4.37% (Serine/threonine-protein kinase TAO2 (TAOK2, Homo sapiens, UniProt Q9UL54); enzyme activity, inhibitor; 0.1 µM).
O=C(CN(Cc1ccccc1)S(=O)(=O)c1ccc(F)cc1)Nc1cccc(Cl)c1Cl gave a ΔTm of 1 °C (Fibroblast growth factor 14; thermal stability; 25 µM).
NC/C(=C\F)COc1cccc(Cn2c(=S)[nH]c(=O)c3[nH]cnc32)c1 has an inhibition of less than 50% (HTR1A; ligand displacement, radioligand; 10 µM).
C1=C/COCc2cc(ccc2OCCN2CCCC2)Nc2nccc(n2)-c2cccc(c2)COC/1 gave a remaining binding of 87% (Eukaryotic translation initiation factor 2-alpha kinase 1 (EIF2AK1, Homo sapiens, UniProt Q9BQI3); binding; 0.1 µM).
For Cc1cccc(NC(=O)Cn2cc(CO)c3ccccc32)c1, the koff was 0.013 s⁻¹ (Fibroblast growth factor 14; binding, SPR).
